In ChEMBL document CHEMBL1938274, “Discovery of potent and specific CXCR3 antagonists” (Bioorg Med Chem Lett, 2012):

Tests used:
[1] = target: T1, C-X-C chemokine receptor type 3 (Homo sapiens, UniProt P49682); experiment: Displacement of [125I]-IP-10 from CXCR3 in presence of 100% human serum
T1 sequence (P49682 whole entry): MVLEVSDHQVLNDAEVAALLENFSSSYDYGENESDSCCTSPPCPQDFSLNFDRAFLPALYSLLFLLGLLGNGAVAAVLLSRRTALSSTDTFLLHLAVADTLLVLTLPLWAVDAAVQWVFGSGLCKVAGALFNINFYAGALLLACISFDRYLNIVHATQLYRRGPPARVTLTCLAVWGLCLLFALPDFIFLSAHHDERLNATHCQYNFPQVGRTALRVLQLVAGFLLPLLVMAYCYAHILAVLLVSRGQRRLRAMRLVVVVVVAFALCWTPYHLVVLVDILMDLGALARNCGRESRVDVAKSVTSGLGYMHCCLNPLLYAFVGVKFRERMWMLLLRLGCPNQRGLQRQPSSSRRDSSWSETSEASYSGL

[2] = target: T1, C-X-C chemokine receptor type 3; experiment: Displacement of [125I]-IP-10 from CXCR3
PBL [3] = experiment: Toxicity in human PBL assessed as chromosomal aberrations at 7.81 to 1000 ug/mL; assay type: cell-based
Method in brief: (§1)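 Cultured human peripheral blood lymphocytes exposed at 7.81–1000 μg/mL, with and without S9 metabolic activation; chromosomal aberrations scored.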

PBL [4] = experiment: Toxicity in human PBL assessed as chromosomal aberrations at 7.81 to 1000 ug/mL in the presence of S9; assay type: cell-based; method in brief: as §1
[5] = Permeability of the compound at pH 5 to 7.4 by PAMPA; assay type: ADME; conditions: read-out: permeability
Method in brief: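 PAMPA permeability measured across pH 5 to 7.4.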

[6] = Apparent oral bioavailability in mouse at 5 mg/kg; assay type: ADME, organism-based; conditions: in vivo, read-out: Fapp
[7] = Volume of distribution at steady state in rat at 0.5 mg/kg, iv; assay type: ADME, organism-based; set-up: dose 0.5 mg/kg, route intravenous; conditions: in vivo, read-out: Vdss
Method in brief: (§2)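 Single intravenous dose in 10% N,N-dimethylacetamide, 10% ethanol, 30% propylene glycol, 50% water: 1 mg/kg mouse; 0.5 mg/kg rat, beagle dog, cynomolgus monkey. Plasma clearance also given as percent of hepatic blood flow.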

[8] = Clearance in mouse at 1 mg/kg, iv; assay type: ADME, organism-based; set-up: dose 1 mg/kg, route intravenous; conditions: in vivo; method in brief: as §2
Rattus norvegicus [9] = experiment: Hepatic blood flow in rat at 0.5 mg/kg, iv; assay type: ADME, organism-based, Liver; set-up: dose 0.5 mg/kg, route intravenous; conditions: in vivo; method in brief: as §2
Mus musculus [10] = experiment: Hepatic blood flow in mouse at 1 mg/kg, iv; assay type: ADME, organism-based, Liver; set-up: dose 1 mg/kg, route intravenous; conditions: in vivo; method in brief: as §2
[11] = Clearance in cynomolgus monkey at 0.5 mg/kg, iv; assay type: ADME, organism-based, Macaca fascicularis; set-up: dose 0.5 mg/kg, route intravenous; conditions: in vivo; method in brief: as §2
Cytochrome P450 3A4 = Cytochrome P450 3A4 (Homo sapiens, UniProt P08684); experiment: Inhibition of CYP3A4; assay type: ADME
Cytochrome P450 3A4, sequence (P08684 whole entry): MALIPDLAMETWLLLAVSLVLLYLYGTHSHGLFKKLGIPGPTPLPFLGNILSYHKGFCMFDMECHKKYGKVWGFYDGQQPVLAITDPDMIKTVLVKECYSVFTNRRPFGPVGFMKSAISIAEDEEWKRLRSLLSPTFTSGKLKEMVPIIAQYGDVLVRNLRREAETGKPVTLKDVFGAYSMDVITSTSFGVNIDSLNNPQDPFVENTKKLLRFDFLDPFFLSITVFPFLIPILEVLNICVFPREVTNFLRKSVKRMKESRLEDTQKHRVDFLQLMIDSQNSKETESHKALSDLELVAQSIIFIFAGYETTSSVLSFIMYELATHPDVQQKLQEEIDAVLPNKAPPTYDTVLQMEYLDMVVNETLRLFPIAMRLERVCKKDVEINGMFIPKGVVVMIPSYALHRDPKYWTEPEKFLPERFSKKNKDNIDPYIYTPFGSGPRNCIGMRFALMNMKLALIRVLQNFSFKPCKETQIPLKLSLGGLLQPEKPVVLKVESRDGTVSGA

[12] = Mean residence time in rat at 0.5 mg/kg, iv; assay type: ADME, organism-based; set-up: dose 0.5 mg/kg, route intravenous; conditions: in vivo; method in brief: as §2
[13] = Apparent oral bioavailability in Beagle dog at 2 mg/kg; assay type: ADME, organism-based, Canis lupus familiaris; conditions: in vivo, read-out: Fapp
Cynomolgus monkey = experiment: Hepatic blood flow in cynomolgus monkey at 0.5 mg/kg, iv; assay type: ADME, organism-based, Macaca fascicularis, Liver; set-up: dose 0.5 mg/kg, route intravenous; conditions: in vivo; method in brief: as §2
[14] = Half life in mouse at 1 mg/kg, iv; assay type: ADME, organism-based; set-up: dose 1 mg/kg, route intravenous; conditions: in vivo; method in brief: as §2
[15] = Volume of distribution at steady state in mouse at 1 mg/kg, iv; assay type: ADME, organism-based; set-up: dose 1 mg/kg, route intravenous; conditions: in vivo, read-out: Vdss; method in brief: as §2
[16] = Half life in Beagle dog at 0.5 mg/kg, iv; assay type: ADME, organism-based, Canis lupus familiaris; set-up: dose 0.5 mg/kg, route intravenous; conditions: in vivo; method in brief: as §2
[17] = Apparent oral bioavailability in cynomolgus monkey at 2 mg/kg; assay type: ADME, organism-based, Macaca fascicularis; conditions: in vivo, read-out: Fapp
Blood [18] = experiment: Drug level in C57BL/6 mouse blood at 3 mg/kg, sc after 1 hr; assay type: ADME, organism-based; set-up: dose 3 mg/kg, route subcutaneous; conditions: in vivo
Method in brief: (§3)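 C57BL/6 mice given bleomycin intra-tracheally and dosed subcutaneously by osmotic mini-pump for 6 days; plasma collected to measure drug level, reported 1 h post dose.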

[19] = Mean residence time in mouse at 1 mg/kg, iv; assay type: ADME, organism-based; set-up: dose 1 mg/kg, route intravenous; conditions: in vivo; method in brief: as §2
[20] = Half life in rat at 0.5 mg/kg, iv; assay type: ADME, organism-based; set-up: dose 0.5 mg/kg, route intravenous; conditions: in vivo; method in brief: as §2
[21] = target: T2, C-X-C chemokine receptor type 3 (Mus musculus, UniProt O88410); experiment: Receptor occupancy of CXCR3 in mouse whole blood assessed as inhibition of ITAC binding by fluorescence quenching based FACS analysis
T2 sequence (O88410 whole entry): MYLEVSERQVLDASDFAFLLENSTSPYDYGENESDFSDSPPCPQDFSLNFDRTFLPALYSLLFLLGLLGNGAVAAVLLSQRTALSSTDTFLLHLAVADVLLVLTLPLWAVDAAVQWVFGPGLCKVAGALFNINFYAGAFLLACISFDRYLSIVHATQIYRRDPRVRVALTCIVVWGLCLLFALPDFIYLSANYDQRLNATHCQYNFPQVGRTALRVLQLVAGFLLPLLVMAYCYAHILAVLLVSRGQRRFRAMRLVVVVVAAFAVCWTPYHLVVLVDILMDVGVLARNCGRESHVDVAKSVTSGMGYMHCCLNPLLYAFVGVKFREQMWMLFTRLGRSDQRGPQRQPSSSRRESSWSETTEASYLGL

Canis familiaris = experiment: Hepatic blood flow in Beagle dog at 0.5 mg/kg, iv; assay type: ADME, organism-based, Canis lupus familiaris, Liver; set-up: dose 0.5 mg/kg, route intravenous; conditions: in vivo; method in brief: as §2
[22] = Volume of distribution at steady state in Beagle dog at 0.5 mg/kg, iv; assay type: ADME, organism-based, Canis lupus familiaris; set-up: dose 0.5 mg/kg, route intravenous; conditions: in vivo, read-out: Vdss; method in brief: as §2
[23] = Mean residence time in Beagle dog at 0.5 mg/kg, iv; assay type: ADME, organism-based, Canis lupus familiaris; set-up: dose 0.5 mg/kg, route intravenous; conditions: in vivo; method in brief: as §2
[24] = Fraction unbound in Beagle dog plasma; assay type: ADME, cell-free, Canis lupus familiaris
[25] = Apparent oral bioavailability in rat at 2 mg/kg; assay type: ADME, organism-based; conditions: in vivo, read-out: Fapp
[26] = target: T1, C-X-C chemokine receptor type 3; experiment: Receptor occupancy of CXCR3 in human whole blood assessed as inhibition of ITAC binding by fluorescence quenching based FACS analysis
Blood [27] = experiment: Drug level in C57BL/6 mouse blood at 10 mg/kg, sc after 1 hr; assay type: ADME, organism-based; set-up: dose 10 mg/kg, route subcutaneous; conditions: in vivo; method in brief: as §3
[28] = Clearance in Beagle dog at 0.5 mg/kg, iv; assay type: ADME, organism-based, Canis lupus familiaris; set-up: dose 0.5 mg/kg, route intravenous; conditions: in vivo; method in brief: as §2
[29] = Fraction unbound in mouse plasma; assay type: ADME, cell-free
[30] = Fraction unbound in cynomolgus monkey plasma; assay type: ADME, cell-free, Macaca fascicularis
Rattus norvegicus [31] = experiment: Clearance in rat at 0.5 mg/kg, iv; assay type: ADME, organism-based; set-up: dose 0.5 mg/kg, route intravenous; conditions: in vivo; method in brief: as §2
Mus musculus [32] = experiment: Inhibition of bleomycin-induced leukocyte migration into lungs in C57BL/6 mouse lung injury model by measuring cell count in bronchoalveolar lavage fluid at 1 mg/kg, sc administered for 6 days; assay type: functional; conditions: route subcutaneous
Method in brief: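 C57BL/6 mice given one intra-tracheal instillation of bleomycin, 1 mg/kg; compound delivered subcutaneously by osmotic mini-pump from challenge day for 6 days; cells counted in bronchoalveolar lavage on day six.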

Cytochrome P450 2D6 = Cytochrome P450 2D6 (Homo sapiens, UniProt P10635); experiment: Inhibition of CYP2D6; assay type: ADME
Cytochrome P450 2D6, sequence (P10635 whole entry): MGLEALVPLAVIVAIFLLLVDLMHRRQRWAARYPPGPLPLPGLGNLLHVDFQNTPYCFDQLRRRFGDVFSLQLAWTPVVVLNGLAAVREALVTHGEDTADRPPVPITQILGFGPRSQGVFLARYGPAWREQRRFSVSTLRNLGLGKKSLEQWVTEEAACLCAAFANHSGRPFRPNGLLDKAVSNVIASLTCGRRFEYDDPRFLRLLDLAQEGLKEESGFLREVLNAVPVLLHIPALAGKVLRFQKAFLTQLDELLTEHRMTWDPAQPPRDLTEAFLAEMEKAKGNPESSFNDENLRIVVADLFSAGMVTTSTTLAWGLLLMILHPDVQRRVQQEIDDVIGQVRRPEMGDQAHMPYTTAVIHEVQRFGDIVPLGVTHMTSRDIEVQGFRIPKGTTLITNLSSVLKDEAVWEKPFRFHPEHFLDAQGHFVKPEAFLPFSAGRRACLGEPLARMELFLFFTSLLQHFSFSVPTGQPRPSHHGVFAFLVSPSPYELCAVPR

[33] = Mean residence time in cynomolgus monkey at 0.5 mg/kg, iv; assay type: ADME, organism-based, Macaca fascicularis; set-up: dose 0.5 mg/kg, route intravenous; conditions: in vivo; method in brief: as §2
[34] = Fraction unbound in rat plasma; assay type: ADME, cell-free
[35] = Half life in cynomolgus monkey at 0.5 mg/kg, iv; assay type: ADME, organism-based, Macaca fascicularis; set-up: dose 0.5 mg/kg, route intravenous; conditions: in vivo; method in brief: as §2
[36] = Volume of distribution at steady state in cynomolgus monkey at 0.5 mg/kg, iv; assay type: ADME, organism-based, Macaca fascicularis; set-up: dose 0.5 mg/kg, route intravenous; conditions: in vivo, read-out: Vdss; method in brief: as §2
Blood [37] = experiment: Drug level in C57BL/6 mouse blood at 1 mg/kg, sc after 1 hr; assay type: ADME, organism-based; set-up: dose 1 mg/kg, route subcutaneous; conditions: in vivo; method in brief: as §3

C[C@H](c1nc2ccccn2c(=O)c1-c1ccc(C#N)cc1)N(CC1CCS(=O)(=O)CC1)C(=O)Cc1ccc(OC(F)(F)F)cc1
IC50 [1]: 22 nM
IC50 [2]: 6 nM
Activity (PBL [3]): Toxic
Activity (PBL [4]): Toxic

CCS(=O)(=O)CCN(C(=O)Cc1ccc(C(F)(F)F)c(F)c1)[C@H](C)c1nc2ncccc2c(=O)n1-c1ccc(F)cc1
Papp [5]: 0.8 ×10⁻⁶ cm/s
IC50 [1]: 58 nM
IC50 [2]: 47 nM
Activity (PBL [3]): Non-toxic
Activity (PBL [4]): Non-toxic

CCS(=O)(=O)CCN(C(=O)Cc1ccc(F)c(C(F)(F)F)c1)[C@H](C)c1nc2ncccc2c(=O)n1-c1ccc(Cl)cc1
IC50 [1]: 22 nM
IC50 [2]: 6 nM
Activity (PBL [3]): Non-toxic
Activity (PBL [4]): Non-toxic

CCS(=O)(=O)CCN(C(=O)Cc1ccc(C(F)(F)F)c(F)c1)[C@H](C)c1nc2ncccc2c(=O)n1-c1ccc(Cl)cc1
IC50 [1]: 21 nM
IC50 [2]: 7 nM
Activity (PBL [3]): Non-toxic
Activity (PBL [4]): Non-toxic

C[C@H](c1nc2ncccc2c(=O)n1-c1ccc(Cl)cc1)N(CC1CCS(=O)(=O)CC1)C(=O)Cc1ccc(F)c(C(F)(F)F)c1
bioavailability [6]: 45%
Vd [7]: 1.9 L/kg
clearance [8]: 2.17 mL/min/kg
QH (Rattus norvegicus [9]): 3%
QH (Mus musculus [10]): 3%
clearance [11]: 2 mL/min/kg
IC50 (Cytochrome P450 3A4): > 10 µM
MRT [12]: 3.5 h
bioavailability [13]: > 100%
QH (Cynomolgus monkey): 3%
half-life [14]: 240 min
IC50 [1]: 12 nM
Vd [15]: 0.48 L/kg
half-life [16]: 60 min
bioavailability [17]: 44%
Drug uptake (Blood [18]): 3.4 mg/kg
MRT [19]: 3.9 h
half-life [20]: 240 min
IC50 [2]: 6 nM
IC50 [21]: 200 nM
QH (Canis familiaris): 82%
Vd [22]: 1.4 L/kg
Activity (PBL [3]): Non-toxic
MRT [23]: 1.1 h
fraction unbound [24]: 0.015
bioavailability [25]: 69%
IC50 [26]: 9.8 nM
Drug uptake (Blood [27]): 5.6 mg/kg
clearance [28]: 25 mL/min/kg
fraction unbound [29]: 0.007
fraction unbound [30]: 0.037
Activity (PBL [4]): Non-toxic
CL (Rattus norvegicus [31]): 0.49 L/h/kg
EC (Mus musculus [32]): 1 mg/kg
IC50 (Cytochrome P450 2D6): > 10 µM
MRT [33]: 8.7 h
fraction unbound [34]: 0.061
half-life [35]: 540 min
Vd [36]: 1.2 L/kg
Drug uptake (Blood [37]): 1.3 µM

C[C@H](c1nc2ncccc2c(=O)n1-c1ccc(Cl)cc1)N(CC1CCS(=O)(=O)CC1)C(=O)Cc1ccc(C(F)(F)F)c(F)c1
IC50 (Cytochrome P450 3A4): > 10 µM
IC50 [1]: 13 nM
Activity (PBL [3]): Non-toxic
Activity (PBL [4]): Non-toxic
IC50 (Cytochrome P450 2D6): > 10 µM
